Experimental data taken from ChEMBL document CHEMBL1157557, “Synthesis and evaluation of 1,4-diphenylbutadiene derivatives as inhibitors of plasminogen activator inhibitor-1 (PAI-1) production” (Bioorg Med Chem, 2010).

Species: Bos taurus
Assay: Inhibition of LPS-induced plasminogen activator inhibitor-1 production assessed as relative inhibitory potency in BCAEC at 10 uM after 24 hrs by ELISA relative to T-686
Format: functional
Settings: not given
Procedure, shortened: (§1)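 Bovine endothelial cells (BCaEs, passages 8–9) grown to confluence in E'MEM with 10% FCS, then serum-starved 24 h. Compound added (10 µM […]; 1 µM LPS-induced, 2 µM TGF-β-induced) with or without LPS 1 µg/ml or TGF-β 0.3 ng/ml. After 24 h, conditioned medium cleared by centrifugation (3000 rpm, 10 min, 4 °C) and PAI-1 antigen measured by specific ELISA; activity expressed relative to T-686 reference.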

Compound | Activity
COC(=O)C(=C/c1cc(OC)c(OC)c(OC)c1)/C(C(N)=O)=C(\C)c1ccccc1 | 0.3
COC(=O)C(=C/c1cc(OC)c(OC)c(OC)c1)/C(C(N)=O)=C(/C)c1ccccc1 | 0.2
COC(=O)C(=C\c1cc(OC)c(OC)c(OC)c1)/C(=C\c1ccccc1)C(N)=O | 0.7
COC(=O)C(=C/c1cc(OC)c(OC)c(OC)c1)/C(=C\c1ccccc1)C(N)=O | 0.9
COC(=O)C(=C(/C)c1cc(OC)c(OC)c(OC)c1)/C(=C\c1ccccc1)C(N)=O | 1
COC(=O)C(=C/c1cc(OC)c(OC)c(OC)c1)/C(=C/c1ccccc1)C(N)=O | 0.7
COC(=O)C(/C(=C\c1ccccc1)C(N)=O)=C(\C)c1cc(OC)c(OC)c(OC)c1 | 0.3

Species: Bos taurus
Assay: Inhibition of LPS-induced plasminogen activator inhibitor-1 production in BCAEC assessed as relative inhibitory potency in BCAEC at 1 uM after 24 hrs by ELISA relative to T-686
Format: functional
Settings: not given
Procedure, shortened: as §1

Compound | Activity
COC(=O)C(=C(/C)c1cc(OC)cc(OC)c1)/C(=C\c1ccccc1)C(=O)NCc1cccnc1.Cl | 1.3
COC(=O)C(=C(/C)c1cc(OC)cc(OC)c1)/C(=C\c1ccccc1)C(=O)Nc1ncccn1 | 0.1
COC(=O)C(=C(/C)c1cc(OC)cc(OC)c1)/C(=C\c1ccncc1)C(N)=O.Cl | 1.5
COC(=O)C(=C(/C)c1cc(OC)cc(OC)c1)/C(=C\c1ccccc1)C(=O)N1CCN(C)CC1 | 0.3
COC(=O)C(=C(/C)c1cc(OC)cc(OC)c1)/C(=C\c1ccccc1)C(=O)Nc1cccnc1.Cl | 2.2
COc1cc(OC)cc(/C(C)=C2\C(=O)N(Cc3ccncc3)C(=O)\C2=C\c2ccccc2)c1.Cl | 1.8
COC(=O)C(=C(/C)c1cc(OC)c(OC)c(OC)c1)/C(=C\c1ccccc1)C(N)=O | 1.5

Species: Bos taurus
Assay: Inhibition of TGF-beta-induced plasminogen activator inhibitor-1 production in BCAEC assessed as relative inhibitory potency in BCAEC at 2 uM after 24 hrs by ELISA relative to T-686
Format: functional
Settings: not given
Procedure, shortened: as §1

Compound | Activity
COC(=O)C(=C(/C)c1cc(OC)cc(OC)c1)/C(=C\c1ccccc1)C(=O)NCc1cccnc1.Cl | 1.8
COC(=O)C(=C(/C)c1cc(OC)cc(OC)c1)/C(=C\c1ccncc1)C(N)=O.Cl | 1.1
COC(=O)C(=C(/C)c1cc(OC)cc(OC)c1)/C(=C\c1ccccc1)C(=O)N1CCN(C)CC1 | 0.3
COC(=O)C(=C(/C)c1cc(OC)cc(OC)c1)/C(=C\c1ccccc1)C(=O)Nc1cccnc1.Cl | 1.1
COc1cc(OC)cc(/C(C)=C2\C(=O)N(Cc3ccncc3)C(=O)\C2=C\c2ccccc2)c1.Cl | 1.4
COC(=O)C(=C(/C)c1cc(OC)c(OC)c(OC)c1)/C(=C\c1ccccc1)C(N)=O | 0.7

System: not listed separately
Assay: Metabolic stability in dog blood assessed as compound remaining after 1 hr by HPLC analysis
Format: ADME, tissue-based, Canis lupus familiaris
Settings: read-out: Stability
Procedure, shortened: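 Stock (100 µg/ml in acetonitrile) diluted tenfold with saline; 0.3 ml added to 3 ml heparinized dog blood prewarmed to 37 °C and incubated at 37 °C. After 1 h plasma separated with diethyl ether by centrifugation and parent level determined by HPLC; reported as % remaining.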

remaining at 1 h | Compound
60% | COc1cc(OC)cc(/C(C)=C2\C(=O)N(Cc3ccncc3)C(=O)\C2=C\c2ccccc2)c1.Cl

System: not listed separately
Assay: Aqueous solubility in water
Format: physicochemical
Settings: not given

solubility | Compound
111 µg/mL | COc1cc(OC)cc(/C(C)=C2\C(=O)N(Cc3ccncc3)C(=O)\C2=C\c2ccccc2)c1.Cl

System: not listed separately
Assay: Oral bioavailability in dog
Format: ADME, organism-based, Canis lupus familiaris
Settings: in vivo

bioavailability | Compound
21% | COC(=O)C(=C(/C)c1cc(OC)cc(OC)c1)/C(=C\c1ccccc1)C(=O)NCc1cccnc1.Cl
78% | COC(=O)C(=C(/C)c1cc(OC)cc(OC)c1)/C(=C\c1ccncc1)C(N)=O.Cl
17% | COC(=O)C(=C(/C)c1cc(OC)cc(OC)c1)/C(=C\c1ccccc1)C(=O)Nc1cccnc1.Cl
18% | COc1cc(OC)cc(/C(C)=C2\C(=O)N(Cc3ccncc3)C(=O)\C2=C\c2ccccc2)c1.Cl
9% | COC(=O)C(=C(/C)c1cc(OC)c(OC)c(OC)c1)/C(=C\c1ccccc1)C(N)=O

System: not listed separately
Assay: Photostability assessed as compound remaining by HPLC analysis
Format: physicochemical
Settings: not given
Procedure, shortened: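 Stock (100 µg/ml in acetonitrile) 0.1 ml mixed with 0.9 ml 0.1 N HCl; kept at room temperature 24 h under room light or foil-protected. Read-out as % compound remaining.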

Stability | Compound
90% | COC(=O)C(=C(/C)c1cc(OC)cc(OC)c1)/C(=C\c1ccccc1)C(=O)NCc1cccnc1.Cl
97% | COC(=O)C(=C(/C)c1cc(OC)cc(OC)c1)/C(=C\c1ccncc1)C(N)=O.Cl
88% | COC(=O)C(=C(/C)c1cc(OC)cc(OC)c1)/C(=C\c1ccccc1)C(=O)Nc1cccnc1.Cl
38% | COc1cc(OC)cc(/C(C)=C2\C(=O)N(Cc3ccncc3)C(=O)\C2=C\c2ccccc2)c1.Cl
91% | COC(=O)C(=C(/C)c1cc(OC)c(OC)c(OC)c1)/C(=C\c1ccccc1)C(N)=O

Species: Rattus norvegicus
Assay: Genotoxicity in rat assessed as chromosomal aberration
Format: toxicity, organism-based
Settings: in vivo

Compound | Activity
COC(=O)C(=C(/C)c1cc(OC)cc(OC)c1)/C(=C\c1ccccc1)C(=O)NCc1cccnc1.Cl | Non-toxic
COC(=O)C(=C(/C)c1cc(OC)cc(OC)c1)/C(=C\c1ccncc1)C(N)=O.Cl | Toxic
COc1cc(OC)cc(/C(C)=C2\C(=O)N(Cc3ccncc3)C(=O)\C2=C\c2ccccc2)c1.Cl | Non-toxic
COC(=O)C(=C(/C)c1cc(OC)c(OC)c(OC)c1)/C(=C\c1ccccc1)C(N)=O | Non-toxic

System: Rattus norvegicus
Assay: Toxicity in rat assessed as decrease in locomotor activity at 300 mg/kg, po
Settings: in vivo

Compound | Activity
COC(=O)C(=C(/C)c1cc(OC)cc(OC)c1)/C(=C\c1ccccc1)C(=O)NCc1cccnc1.Cl | Toxic
